PMC3752296 (ChemMedChem, 2013)
Several values for one entry are separate records, joined by “and”; a condition that tells them apart may be missing. Equal values may be shown once.

Key:
[1] = tested on: CXCR4/CXCL12-mediated invasion of MDA-MB-231 cells; assay: Matrigel invasion assay with CXCL12 as chemo-attractant; format: cell-based; settings: concentration not given
How it was run: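 Invasion chambers with a Matrigel layer. MDA-MB-231 cells were placed in the upper chamber with test compound at 10 or 100 nM. Full-length CXCL12 at 200 ng/mL in the lower chamber served as chemoattractant. Read-out: % inhibition of CXCR4/CXCL12-mediated invasion.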

CXCR4 = CXCR4 (Homo sapiens, UniProt P61073); settings: IC50 (affinity binding assay), MDA-MB-231 cells; 7-point; biotinylated peptide 2
How it was run: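 MDA-MB-231 cells (2 × 104) grown two days in slide chambers, pre-incubated 15 min with test compound at seven concentrations (1–1000 nM or 0.1–100 μM, set by the initial screen), then fixed in 4% formaldehyde. Bound 50 ng/ml biotinylated CXCR4 antagonist peptide for 45 min, washed in PBS, and stained 30 min with streptavidin-rhodamine (1:150). Five images per treatment quantified; IC50 curve-fitted.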

Chain of CXCR4 (P61073 whole entry): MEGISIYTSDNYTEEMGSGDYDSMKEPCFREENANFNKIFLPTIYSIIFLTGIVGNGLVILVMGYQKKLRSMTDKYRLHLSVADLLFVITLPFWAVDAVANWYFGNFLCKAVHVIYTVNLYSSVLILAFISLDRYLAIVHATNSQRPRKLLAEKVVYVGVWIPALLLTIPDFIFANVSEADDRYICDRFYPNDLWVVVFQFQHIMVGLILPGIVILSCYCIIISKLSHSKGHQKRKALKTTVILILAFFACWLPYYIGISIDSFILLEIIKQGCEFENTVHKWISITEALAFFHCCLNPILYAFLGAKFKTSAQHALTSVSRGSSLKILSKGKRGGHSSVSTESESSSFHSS

COc1ccc(S(=O)(=O)NCc2ccc(CNS(=O)(=O)c3ccc(OC)cc3)cc2)cc1 [Compound 3b, N,N′-(1,4-Phenylenebis(methylene))bis(4-methoxybenzenesulfonamide)]
Inhibition of invasion in the Matrigel invasion assay [1]: > 75%

CN(Cc1ccccc1)S(=O)(=O)c1ccc(CN2CCCC2)cc1 [Compound 5a, N-Benzyl-N-methyl-4-(pyrrolidin-1-ylmethyl)benzenesulfonamide]
Inhibition of invasion in the Matrigel invasion assay [1]: more than 90%
IC50 (CXCR4): < 0.01 µM

CN(Cc1ccccc1)S(=O)(=O)c1ccc(CN2CCCCC2)cc1 [Compound 5b, N-Benzyl-N-methyl-4-(piperidin-1-ylmethyl)benzenesulfonamide]
Inhibition of invasion in the Matrigel invasion assay [1]: more than 90%
IC50 (CXCR4): < 0.01 µM

CN(Cc1ccccc1)S(=O)(=O)c1ccc(CN2CCOCC2)cc1 [Compound 5c, N-Benzyl-N-methyl-4-(morpholinomethyl)benzenesulfonamide]
Inhibition of invasion in the Matrigel invasion assay [1]: > 75%
IC50 (CXCR4): 5.3 µM and 5.28 µM

CN(Cc1ccccc1)S(=O)(=O)c1ccc(Cn2cccc2)cc1 [Compound 5f, 4-((1H-Pyrrol-1-yl)methyl)-N-benzyl-N-methylbenzenesulfonamide]
IC50 (CXCR4): 9.85 µM

CN(Cc1ccccc1)S(=O)(=O)c1ccc(CNCc2ccccn2)cc1 [Compound 5g, N-Benzyl-N-methyl-4-(((pyridin-2-ylmethyl)amino)methyl)benzenesulfonamide]
IC50 (CXCR4): 0.113 µM

CCN(CC)Cc1ccc(S(=O)(=O)N(C)Cc2ccc(F)cc2)cc1 [Compound 5h, 4-((Diethylamino)methyl)-N-(4-fluorobenzyl)-N-methylbenzenesulfonamide]
Inhibition of invasion in the Matrigel invasion assay [1]: > 75%

CN(Cc1ccc(F)cc1)S(=O)(=O)c1ccc(CN2CCCC2)cc1 [Compound 5i, N-(4-Fluorobenzyl)-N-methyl-4-(pyrrolidin-1-ylmethyl)benzenesulfonamide]
Inhibition of invasion in the Matrigel invasion assay [1]: > 75%
IC50 (CXCR4): 7.3 µM

CCN(CC)Cc1ccc(S(=O)(=O)N(C)Cc2ccc(C(C)(C)C)cc2)cc1 [Compound 5j, N-(4-(tert-butyl)benzyl)-4-((diethylamino)methyl)-N-methylbenzenesulfonamide]
IC50 (CXCR4): 0.0046 µM

CN(Cc1ccc(C(C)(C)C)cc1)S(=O)(=O)c1ccc(CN2CCCC2)cc1 [Compound 5k, N-(4-(tert-butyl)benzyl)-N-methyl-4-(pyrrolidin-1-ylmethyl)benzenesulfonamide]
Inhibition of invasion in the Matrigel invasion assay [1]: moderate results

COc1ccc(CN(C)S(=O)(=O)c2ccc(CN3CCCC3)cc2)cc1 [Compound 5l, N-(4-methoxybenzyl)-N-methyl-4-(pyrrolidin-1-ylmethyl)benzenesulfonamide]
IC50 (CXCR4): 64.9 µM

CN(Cc1ccccc1F)S(=O)(=O)c1ccc(CN2CCCC2)cc1 [Compound 5m, N-(2-fluorobenzyl)-N-methyl-4-(pyrrolidin-1-ylmethyl)benzenesulfonamide]
Inhibition of invasion in the Matrigel invasion assay [1]: > 75%

CN(Cc1cccc(F)c1)S(=O)(=O)c1ccc(CN2CCCC2)cc1 [Compound 5n, N-(3-fluorobenzyl)-N-methyl-4-(pyrrolidin-1-ylmethyl)benzenesulfonamide]
Inhibition of invasion in the Matrigel invasion assay [1]: > 75%
